# PMC3573876 (The Journal of antibiotics, 2012)
# Tests used:
# [1] = test system: epidermal growth factor receptor (EGFR); conditions: cell-free ELISA assay; cited from earlier work
# [2] = test system: vascular endothelial growth factor receptor-1/fms-like tyrosine kinase-1 (VEGFR-1/Flt-1); conditions: cell-free ELISA assay; cited from earlier work
# [3] = test system: human epidermal growth factor receptor-2 (HER2/ErbB-2); conditions: cell-free ELISA assay; cited from earlier work
# Cytotoxicity assay [4] = assay type: cell-based; conditions: human, NCI-H460 large cell lung carcinoma cells
# In short: (§1)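 Cells were exposed continuously to the test compound for 72 h, then stained with sulforhodamine B. IC50 was the concentration that reduced staining by 50% relative to untreated controls. Positive controls were run alongside. MCF-7 came from a cancer-centre stock, NCI-H460 from ATCC, and SF-268 from the NCI Developmental Therapeutics Program.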
# Cytotoxicity assay [5] = assay type: cell-based; conditions: human, SF-268 astrocytoma cells
# In short: as §1
# Cytotoxicity assay [6] = assay type: cell-based; conditions: human, MCF-7 breast carcinoma cells
# In short: as §1
# [7] = test system: activated p65 subunits of NF-κB in the nucleus of HeLa cells; test: ELISA based NF-κB p65 inhibitory assay; assay type: cell-based, human; conditions: for IC50: read-out: NF-κB inhibitory activity IC50 values, p65 binding, HeLa cells, ELISA
# EGFR tyrosine kinase = EGFR tyrosine kinase (Homo sapiens, UniProt P00533); test: EGFR enzymatic assay; assay type: biochemical; conditions: read-out: EGFR inhibition IC50; luminescence kinase assay
# A549 (adenocarcinoma) = conditions: A549 human cell line; cited from earlier work
# [8] = test system: HepG2 (hepatocellular carcinoma); conditions: HepG2 human cell line; cited from earlier work
# Cytotoxicity assay [9] = assay type: cell-based; conditions: human
# Cytotoxicity assay [10] = assay type: cell-based; conditions: human; remark: listed apart in the source
# Sequence of EGFR tyrosine kinase (P00533 25-1210): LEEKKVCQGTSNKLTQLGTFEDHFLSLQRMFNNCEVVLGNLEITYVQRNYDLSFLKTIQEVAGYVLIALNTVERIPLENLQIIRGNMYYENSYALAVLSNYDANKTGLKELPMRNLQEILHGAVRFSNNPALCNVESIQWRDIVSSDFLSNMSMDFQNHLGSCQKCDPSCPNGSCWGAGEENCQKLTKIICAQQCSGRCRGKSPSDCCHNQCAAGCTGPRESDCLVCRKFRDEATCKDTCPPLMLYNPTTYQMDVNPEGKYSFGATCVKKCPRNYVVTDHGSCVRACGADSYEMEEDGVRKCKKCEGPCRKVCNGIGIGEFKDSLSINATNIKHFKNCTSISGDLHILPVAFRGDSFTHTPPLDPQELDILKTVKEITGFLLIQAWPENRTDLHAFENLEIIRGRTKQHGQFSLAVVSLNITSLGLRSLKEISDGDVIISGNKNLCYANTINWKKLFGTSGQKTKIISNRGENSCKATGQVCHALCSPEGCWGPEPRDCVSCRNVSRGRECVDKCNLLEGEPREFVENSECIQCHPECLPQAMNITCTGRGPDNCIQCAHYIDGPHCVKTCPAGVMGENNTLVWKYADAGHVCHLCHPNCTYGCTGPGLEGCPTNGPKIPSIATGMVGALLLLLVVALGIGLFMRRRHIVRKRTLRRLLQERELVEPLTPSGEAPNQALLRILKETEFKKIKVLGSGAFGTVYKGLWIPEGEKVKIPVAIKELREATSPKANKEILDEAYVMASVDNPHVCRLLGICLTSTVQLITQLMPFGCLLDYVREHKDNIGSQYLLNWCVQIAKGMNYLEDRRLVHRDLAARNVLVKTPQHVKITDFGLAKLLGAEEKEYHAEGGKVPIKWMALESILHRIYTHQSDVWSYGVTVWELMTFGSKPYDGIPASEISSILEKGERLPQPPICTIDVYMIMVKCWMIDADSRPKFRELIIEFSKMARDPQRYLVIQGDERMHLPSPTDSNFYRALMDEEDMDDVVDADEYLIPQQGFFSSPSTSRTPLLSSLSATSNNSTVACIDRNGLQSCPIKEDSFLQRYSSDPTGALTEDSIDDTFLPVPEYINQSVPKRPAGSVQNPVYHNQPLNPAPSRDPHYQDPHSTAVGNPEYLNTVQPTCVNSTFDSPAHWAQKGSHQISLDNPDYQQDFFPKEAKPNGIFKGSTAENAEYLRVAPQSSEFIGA
compound,measurement,setting,value
"CN1C(=O)[C@@]23C[C@]4([C@]56C[C@@]78SS[C@@](C)(C(=O)N7[C@H]5Nc5ccccc56)N(C)C8=O)c5ccccc5N[C@@H]4N2C(=O)[C@]1(C)SS3 [11,11′-Dideoxyverticillin]","Tyrosine kinase inhibitory activity, EGFR",[1],nM range
same,"Tyrosine kinase inhibitory activity, VEGFR-1/Flt-1",[2],nM range
same,"Tyrosine kinase inhibitory activity, HER2/ErbB-2",[3],µM range
CC[C@@]1(O)C(=O)OCc2c1cc1n(c2=O)Cc2cc3ccccc3nc2-1 [Camptothecin],IC50 at 72 h,Cytotoxicity assay [4],10 nM
same,IC50 at 72 h,Cytotoxicity assay [5],10 nM
same,IC50 at 72 h,Cytotoxicity assay [6],130 nM
"CC[C@@]12SS[C@]3(C(=O)N1C)[C@@H](O)C1(C45c6ccccc6N[C@@H]4N4C(=O)[C@]6([C@@H](C)O)SS[C@]4(C(=O)N6C)[C@H]5O)c4ccccc4N[C@@H]1N3C2=O (some centres unmarked) [Gliocladicillin C (4), gliocladicillin C]",IC50,[7],> 10000 nM
same,IC50,EGFR tyrosine kinase,> 10000 nM
same,Cytotoxic activity on A549,A549 (adenocarcinoma),high cytotoxic activity
same,Cytotoxic activity on HepG2,[8],high cytotoxic activity
"CC(O)[C@@]12SS[C@]3(C(=O)N1C)[C@@H](O)[C@]1([C@@]45c6ccccc6N[C@@H]4N4C(=O)[C@]6(C)SS[C@]4(C(=O)N6C)[C@H]5O)c4ccccc4N[C@@H]1N3C2=O (some centres unmarked) [Sch 52901 (2), Sch 52900]",NF-κB assay activity (in words),[7],sub-micromolar range
same,IC50,[7],500 nM
COC(=O)[C@H]1[C@@H](O)[C@@]2(O)c3c(OC)cc(O[C@@H]4O[C@@H]([C@H](O)CO)CO[C@H]4OC)cc3O[C@@]2(c2ccc(OC)cc2)[C@@H]1c1ccccc1 [Silvestrol],IC50,Cytotoxicity assay [9],10 nM
same,IC50,Cytotoxicity assay [10],10 nM
"CN1C(=O)[C@]23SS[C@@]1(C)C(=O)N2[C@H]1Nc2ccccc2[C@@]1([C@@]12c4ccccc4N[C@@H]1N1C(=O)[C@@]4(C)SS[C@]1(C(=O)N4C)[C@H]2O)[C@@H]3O [Verticillin A (3), verticillin A]",NF-κB assay activity (in words),[7],sub-micromolar range
same,IC50,[7],100 nM
same,IC50,EGFR tyrosine kinase,> 10000 nM
"CC[C@@]12SS[C@]3(C(=O)N1C)[C@@H](O)[C@]1(C45c6ccccc6N[C@@H]4N4C(=O)[C@@]6(CC)SS[C@@]4(C(=O)N6C)[C@H]5O)c4ccccc4N[C@@H]1N3C2=O (some centres unmarked) [Verticillin H (1), verticillin H]",IC50,[7],> 10000 nM
same,IC50,EGFR tyrosine kinase,> 10000 nM
Sch 52901 [Sch 52900 (5)],IC50,[7],> 10000 nM
